In ChEMBL document CHEMBL1126205, “Novel spirosuccinimides with incorporated isoindolone and benzisothiazole 1,1-dioxide moieties as aldose reductase inhibitors and antihyperglycemic agents” (1992) one finds inhibition, inhibition in vivo and Decrease data, which are given here for 6 compounds.

The test system of assay [1] is Rattus norvegicus. As to the kind of experiment: In vivo galactitol inhibitory activity measured by its ability to inhibit galactitol accumulation in sciatic nerve at 3 mg/Kg/day; NS=Not significant (% Inhibition). It counts as functional, organism-based. In a few lines: (§1)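 Rats (n = 6) fed 20% galactose for 4 days, with compound given in the diet at the stated daily dose. Galactitol accumulation was measured in lens, sciatic nerve and diaphragm, and % inhibition was taken versus the nontreated group. Means are from three to eight drug-treated tissue samples. Dunnett's multiple comparison test was applied, with p > 0.05 reported as not significant.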

Assay [2] deals with Rattus norvegicus. As to the kind of experiment: In vivo galactitol inhibitory activity measured by its ability to inhibit galactitol accumulation in sciatic nerve at 52 mg/Kg/day. The class given is functional. The method in brief: as §1
Assay [3] has as its system Rattus norvegicus. As to the kind of experiment: In vivo galactitol inhibitory activity measured by its ability to inhibit galactitol accumulation in lens at 3 mg/Kg/day; NS=Not significant (% Inhibition). The class given is functional, organism-based. To be noted: Lens of camera-type eye. The method in brief:
(§2)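 Rats (n = 6) fed 20% galactose for 4 days, with compound given in the diet at the stated mg/kg per day. Galactitol accumulation in lens, sciatic nerve or diaphragm is scored as percent inhibition versus the non-treated group, as means of 3–8 drug-treated tissue samples. Dunnett's multiple comparison test applies; NS means p > 0.05.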

The test system of assay [4] is Rattus norvegicus. As to the kind of experiment: In vivo galactitol inhibitory activity measured by its ability to inhibit galactitol accumulation in lens at 52 mg/Kg/day. It counts as functional. To be noted: Lens of camera-type eye. The method in brief: as §2
Assay [5] addresses Aldo-keto reductase family 1 member B1 (Bos taurus) (UniProt P16116). As to the kind of experiment: In vitro aldose reductase inhibitory activity measured by NADPH-dependent inhibition of glyceraldehyde reduction in a partially purified bovine lens preparation at 10E-7 M. In a few lines: (§3)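 Aldose reductase partially purified from bovine lens. Inhibition of NADPH-dependent glyceraldehyde reduction is measured at the single stated concentration and reported as percent inhibition, the mean of two determinations.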

Assay [6] has the same target. Kind of assay: In vitro aldose reductase inhibitory activity measured by NADPH-dependent inhibition of glyceraldehyde reduction in a partially purified bovine lens preparation at 10E-6 M. In a few lines:
as §3

Assay [7] relates to Rattus norvegicus. Kind of assay: In vivo galactitol inhibitory activity measured by its ability to inhibit galactitol accumulation in diaphragm at 3 mg/Kg/day. It counts as functional. In a few lines:
as §2

For assay [8], the system named is Rattus norvegicus. As to the kind of experiment: In vivo galactitol inhibitory activity measured by its ability to inhibit galactitol accumulation in diaphragm at 52 mg/Kg/day. The class given is functional. In a few lines:
as §2

Assay [9] has as its system Mus musculus. As to the kind of experiment: Antihyperglycemic activity measured as percent decrease in mice plasma glucose at 100 mg/Kg/day. It counts as functional. In a few lines: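 Male db/db (C57BL/KsJ) mice, 4–6 per group, dosed at 100 mg/kg per day. Plasma glucose of the drug-treated group is expressed as percent decrease relative to a vehicle-treated control group. Values are mean ± SE, with p < 0.05 marked.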

Assay [10] relates to Rattus norvegicus. Kind of assay: In vivo galactitol inhibitory activity measured by its ability to inhibit galactitol accumulation in diaphragm at 4 mg/Kg/day. It counts as functional. The method in brief: as §2
Assay [11] deals with Rattus norvegicus. Kind of assay: In vivo galactitol inhibitory activity measured by its ability to inhibit galactitol accumulation in sciatic nerve at 4 mg/Kg/day. It counts as functional. In a few lines: as §1
The subject of assay [12] is Rattus norvegicus. As to the kind of experiment: In vivo galactitol inhibitory activity measured by its ability to inhibit galactitol accumulation in lens at 4 mg/Kg/day. The class given is functional. To be noted: Lens of camera-type eye. The method in brief:
as §2

The target of assay [13] is Aldo-keto reductase family 1 member B1 (Bos taurus) (UniProt P16116). As to the kind of experiment: In vitro aldose reductase inhibitory activity measured by NADPH-dependent inhibition of glyceraldehyde reduction in a partially purified bovine lens preparation at 10E-5 M. The method in brief:
as §3

Assay [14] deals with Mus musculus. Kind of assay: Antihyperglycemic activity measured as percent decrease in mice plasma glucose at 20 mg/Kg/day. It counts as functional. In a few lines: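 Male db/db (C57BL/KsJ) mice, 4–6 per group, dosed at the stated mg/kg per day. Plasma glucose is expressed as percent decrease versus the vehicle-treated group. Values are mean ± SE.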
Assay [15] relates to Rattus norvegicus. As to the kind of experiment: In vivo galactitol inhibitory activity measured by its ability to inhibit galactitol accumulation in sciatic nerve at 81 mg/Kg/day. It counts as functional. The method in brief:
as §1

Assay [16] relates to Rattus norvegicus. Kind of assay: In vivo galactitol inhibitory activity measured by its ability to inhibit galactitol accumulation in diaphragm at 81 mg/Kg/day. It counts as functional. In a few lines:
as §2

The subject of assay [17] is Rattus norvegicus. Kind of assay: In vivo galactitol inhibitory activity measured by its ability to inhibit galactitol accumulation in lens at 10 mg/Kg/day; NS=Not significant (% Inhibition). The class given is functional. To be noted: Lens of camera-type eye. In a few lines: as §2
For assay [18], the system named is Rattus norvegicus. As to the kind of experiment: In vivo galactitol inhibitory activity measured by its ability to inhibit galactitol accumulation in lens at 81 mg/Kg/day. The class given is functional. To be noted: Lens of camera-type eye. In a few lines:
as §1

Assay [19] concerns Rattus norvegicus. Kind of assay: In vivo galactitol inhibitory activity measured by its ability to inhibit galactitol accumulation in lens at 6 mg/Kg/day; NS=Not significant (% Inhibition). It counts as functional, organism-based. To be noted: Lens of camera-type eye. In a few lines:
as §2

Assay [20] relates to Rattus norvegicus. As to the kind of experiment: In vivo galactitol inhibitory activity measured by its ability to inhibit galactitol accumulation in lens at 10 mg/Kg/day. To be noted: Lens of camera-type eye. It counts as functional. The method in brief:
as §2

Assay [21] has as its system Rattus norvegicus. As to the kind of experiment: In vivo galactitol inhibitory activity measured by its ability to inhibit galactitol accumulation in lens at 6 mg/Kg/day. To be noted: Rattus norvegicus, Lens of camera-type eye. The class given is functional, Lens of camera-type eye. The method in brief:
as §2

In assay [22] the test system is Rattus norvegicus. Kind of assay: In vivo galactitol activity by measuring its ability to inhibit galactitol accumulation in diaphragm at 6 mg/Kg/day. It counts as functional. The method in brief: as §2
The subject of assay [23] is Mus musculus. Kind of assay: Antihyperglycemic activity was determined by measuring percent decrease in plasma glucose at 1 mg/kg/day. It counts as functional.
The test system of assay [24] is Mus musculus. Kind of assay: Antihyperglycemic activity was determined by measuring percent decrease in plasma glucose at 5 mg/kg/day. It counts as functional.

Activity calls are given as the source filed them. The calls are words filed in the database; no cut-off is given here.

Turning to `CN1C(=O)c2ccc(F)cc2C12CC(=O)NC2=O` (stereo not given), the inhibition result in [1] and in [3] was “inactive” in each case. Besides, the values for the inhibition in vivo at 52 mg/kg/day in assay [2], in [4] and in [8] were 71%, 26% and 68%, respectively. The inhibition was found to be 29% in assay [5] and 74% in assay [6]. For the same compound, the inhibition in vivo at 3 mg/kg/day in assay [7] worked out at 15%. Besides, the Decrease in assay [9] is given as below 15%.
Regarding `O=C1NC(=O)[C@@]2(CCOc3ccc(F)cc32)N1` [SORBINIL], the results for the inhibition in vivo at 4 mg/kg/day in [10], in assay [11] and in assay [12] were 69%, 55% and 20%, respectively.
As to `O=C1CC2(C(=O)N1)c1ccccc1S(=O)(=O)N2Cc1ccc(Cl)c(Cl)c1` (stereo not given), the inhibition in assay [6] amounted to 0%; in [13], 63%. The Decrease in assay [14] is below 15%; in assay [9], 27%.
Consider `CN1C(=O)c2cc(Cl)ccc2C12CC(=O)NC2=O` (stereo not given), for which the inhibition in vivo at 81 mg/kg/day in [15] was 77%; in [16], 81%; in [18], 54%. For the same compound, the inhibition result in assay [3], in assay [17] and in [19] was “inactive” each time. Besides, the inhibition is 21% in assay [5] and 72% in [6]. The inhibition in vivo at 10 mg/kg/day in assay [20] stood at 34%. The compound also came in with a Decrease in [9] below 15%. This compound returned an inhibition in vivo at 6 mg/kg/day in [21] of 31%.
As to `CN1C(=O)c2ccc(Cl)cc2C12CC(=O)NC2=O` (single isomer, unassigned; (-)), the inhibition in vivo at 6 mg/kg/day in [22] was 24%.
As to `Cc1oc(-c2ccccc2)nc1CCOc1ccc(CC2SC(=O)NC2=O)cc1` (stereo not given), the Decrease is 40% in [23] and 52% in assay [24].
